Assay results published in ChEMBL document CHEMBL4402576, “Discovery and Development of Small-Molecule Inhibitors of Glycogen Synthase” (J Med Chem, 2020).
pIC50, pKi: −log10 of the molar value. Active and inactive are the calls of the source. The rule behind the calls is not given here.

Columns and labels:
[1] = biological target: T1, Glycogen [starch] synthase, muscle (Homo sapiens) (UniProt P13807); test: Inhibition of C-terminal 6His-tagged wild type human GYS1 assessed as enzyme activity at 300 uM using UDPG as substrate in presence of 1 mM G-6-P by 14C-glucose incorporation assay relative to control; set-up: scale not given: the % may be the effect or the level left
T1 sequence (whole entry): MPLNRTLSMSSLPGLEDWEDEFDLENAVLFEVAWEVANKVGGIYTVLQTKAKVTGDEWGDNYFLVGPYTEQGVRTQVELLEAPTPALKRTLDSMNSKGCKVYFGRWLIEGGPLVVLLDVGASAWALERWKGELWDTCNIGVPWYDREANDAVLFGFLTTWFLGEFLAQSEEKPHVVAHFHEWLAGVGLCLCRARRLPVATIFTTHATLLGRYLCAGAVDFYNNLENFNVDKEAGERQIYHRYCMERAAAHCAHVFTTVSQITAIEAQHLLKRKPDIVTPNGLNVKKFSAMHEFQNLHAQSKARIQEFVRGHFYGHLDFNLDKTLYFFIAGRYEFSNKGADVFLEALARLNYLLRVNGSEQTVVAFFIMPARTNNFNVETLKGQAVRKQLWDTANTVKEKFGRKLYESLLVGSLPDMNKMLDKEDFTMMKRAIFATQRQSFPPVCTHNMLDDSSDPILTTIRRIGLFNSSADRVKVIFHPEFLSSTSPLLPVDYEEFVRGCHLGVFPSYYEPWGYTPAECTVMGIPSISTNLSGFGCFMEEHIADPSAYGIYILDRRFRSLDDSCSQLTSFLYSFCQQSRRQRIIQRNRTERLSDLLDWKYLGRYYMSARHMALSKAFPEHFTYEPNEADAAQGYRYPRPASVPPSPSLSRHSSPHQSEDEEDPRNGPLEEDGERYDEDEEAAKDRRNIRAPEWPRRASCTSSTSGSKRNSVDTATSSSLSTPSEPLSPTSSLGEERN

[2] = Inhibition of recombinant His-tagged yeast GYS2P expressed in Escherichia coli BL21(DE3) cells using UDPG as substrate in presence of 0.04 mM G-6-P by 14C-glucose incorporation assay; set-up: species or system Saccharomyces cerevisiae
Outline: (§1)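 His-tagged yeast Gsy2p, expressed in E. coli BL21(DE3) and purified by Ni-NTA then Q-sepharose. Radiochemical incorporation of glucose into glycogen with 0.3 mM UDPG, with or without 0.04 mM G6P. Controls contained 2% (v/v) DMSO. IC50 was fitted by four-parameter logistic. Values are mean ± SEM of at least three independent experiments in duplicate.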

[3] = Competitive inhibition of recombinant His-tagged yeast GYS2P expressed in Escherichia coli BL21(DE3) cells using UDPG as substrate in absence of G-6-P by 14C-glucose incorporation based Michaelis-Menton plot analysis; set-up: species or system Saccharomyces cerevisiae
Outline: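 Yeast Gsy2p at 5 μg/ml in a 14C-glucose incorporation assay. UDPG was varied from 0.2 to 8 mM without G6P, and inhibitor was covaried up to 0.8 mM. Data were fitted to competitive, non-competitive and uncompetitive models, and the model was chosen by goodness of fit and residuals. Controls contained 2% (v/v) DMSO. Values are mean ± SEM of three independent experiments in duplicate.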

[4] = species: Homo sapiens; test: Inhibition of C-terminal 6His-tagged human GYS1 delta634S8,11N mutant at 100 uM using UDPG as substrate in presence of 0.4 mM G-6-P by 14C-glucose incorporation assay relative to control
[5] = Competitive inhibition of recombinant His-tagged yeast GYS2P expressed in Escherichia coli BL21(DE3) cells using UDPG as substrate in presence of G-6-P by 14C-glucose incorporation based Michaelis-Menton plot analysis; set-up: species or system Saccharomyces cerevisiae
Outline: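 Ni-NTA then Q-Sepharose purified enzyme (5 μg/ml) assayed by radiolabelled glucose transfer from UDPG into glycogen. UDPG varied 0.2–8 mM with 7.2 mM G6P, covaried against fixed inhibitor levels, 2% (v/v) DMSO throughout. Data fitted to competitive, non-competitive and uncompetitive models, chosen by goodness-of-fit and residuals. Ki given as mean ± SEM of three independent experiments in duplicate.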

[6] = biological target: T1, Glycogen [starch] synthase, muscle (Homo sapiens); test: Inhibition of glycogen synthase in human HEK293 cell lysates overexpressing mouse PTG at 100 uM using 0.2 mM UDPG as substrate in presence of 1 mM G-6-P by 14C-glucose incorporation assay; assay type: subcellular; settings: Lysate
Outline: (§2)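 Lysates came from HEK293 cells stably expressing PTG (5.5 mM glucose αMEM, 10% FBS, hygromycin) or from Rat-1 cells (25 mM glucose DMEM, 10% FBS), grown 3–4 days to confluency. Cells were lysed by freezing, scraping and sonication in Tris/EDTA/EGTA/NaF buffer with protease inhibitors and Triton. Assays used 0.15 mg/mL (HEK293-PTG) or 0.75 mg/mL (Rat-1) lysate in 50 mM Tris-HCl pH 7.8 with 6.7 mg/ml glycogen and 2% DMSO. Read-out was [14C]glucose incorporation relative to DMSO control, in triplicate.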

[7] = Inhibition of recombinant His-tagged yeast GYS2P expressed in Escherichia coli BL21(DE3) cells using UDPG as substrate in absence of G-6-P by 14C-glucose incorporation assay; set-up: species or system Saccharomyces cerevisiae; outline: as §1
[8] = Inhibition of C-terminal 6His-tagged human GYS1 delta634S8,11N mutant using UDPG as substrate in presence of 0.4 mM G-6-P by 14C-glucose incorporation assay
Outline: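 Truncated hGYS1 (residues 635–737 deleted, Ser8/Ser11→Asn, C-terminal 6×His, Ni-NTA purified; activation state ~0.2). Radiolabelled glucose incorporation into glycogen with 0.2 mM UDPG and 0.4 mM G6P. Controls contained 2% (v/v) DMSO. IC50 was fitted by four-parameter logistic. Values are mean ± SEM of at least three independent experiments in duplicate.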

[9] = species: Homo sapiens; test: Inhibition of C-terminal 6His-tagged human GYS1 delta634S8,11N mutant assessed as enzyme activity at 300 uM using UDPG as substrate in presence of 0.4 mM G-6-P by 14C-glucose incorporation assay relative to control; set-up: scale not given: the % may be the effect or the level left
[10] = biological target: T2, Glycogen [starch] synthase, muscle (Homo sapiens, UniProt P13807); test: Inhibition of C-terminal 6His-tagged wild type human GYS1 using UDPG as substrate in presence of 1 mM G-6-P by 14C-glucose incorporation assay
T2 sequence (P13807 whole entry): T1 sequence (whole entry)
Outline: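 Full-length wild-type hGYS1 with C-terminal 6×His tag in place of the intein-chitin binding domain, Ni-NTA purified. Glucose transfer from UDP-[14C]glucose into glycogen with 0.2 mM UDPG and 1 mM G6P. Controls contained 2% (v/v) DMSO. IC50 was fitted by four-parameter logistic. Values are mean ± SEM of at least three independent experiments in duplicate.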

[11] = system: Saccharomyces cerevisiae; test: Inhibition of recombinant His-tagged yeast GYS2P expressed in Escherichia coli BL21(DE3) cells assessed as enzyme activity at 300 uM using UDPG as substrate in presence of G-6-P by 14C-glucose incorporation assay relative to control; set-up: scale not given: the % may be the effect or the level left
[12] = biological target: T3, Glycogen [starch] synthase, muscle (Rattus norvegicus) (UniProt A2RRU1); test: Inhibition of glycogen synthase in rat-1 fibroblast cell lysates at 100 uM using 0.2 mM UDPG as substrate in presence of 1 mM G-6-P by 14C-glucose incorporation assay; assay type: subcellular; settings: Lysate; outline: as §2
T3 sequence (whole entry): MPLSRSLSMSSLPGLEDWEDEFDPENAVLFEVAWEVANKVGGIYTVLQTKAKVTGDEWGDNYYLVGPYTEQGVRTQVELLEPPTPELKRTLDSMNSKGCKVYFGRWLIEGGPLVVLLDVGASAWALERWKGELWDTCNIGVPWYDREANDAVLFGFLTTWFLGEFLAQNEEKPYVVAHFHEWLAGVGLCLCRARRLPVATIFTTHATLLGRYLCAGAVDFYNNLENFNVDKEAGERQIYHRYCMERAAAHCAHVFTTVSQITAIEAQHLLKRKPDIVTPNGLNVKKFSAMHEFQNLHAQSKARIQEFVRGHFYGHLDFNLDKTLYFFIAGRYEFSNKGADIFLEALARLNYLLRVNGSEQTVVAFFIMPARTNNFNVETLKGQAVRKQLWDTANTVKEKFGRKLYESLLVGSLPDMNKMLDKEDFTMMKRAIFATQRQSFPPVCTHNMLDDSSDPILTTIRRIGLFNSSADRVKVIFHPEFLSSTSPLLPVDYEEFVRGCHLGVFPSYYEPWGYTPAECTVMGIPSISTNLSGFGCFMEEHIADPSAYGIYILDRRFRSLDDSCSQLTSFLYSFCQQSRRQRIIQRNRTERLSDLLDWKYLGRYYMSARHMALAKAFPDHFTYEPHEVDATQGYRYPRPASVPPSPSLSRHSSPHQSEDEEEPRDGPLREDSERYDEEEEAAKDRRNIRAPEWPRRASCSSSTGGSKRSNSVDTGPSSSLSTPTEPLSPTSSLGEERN

[13] = biological target: T3, Glycogen [starch] synthase, muscle (Rattus norvegicus); test: Inhibition of glycogen synthase in rat-1 fibroblast cell lysates at 100 uM using 0.2 mM UDPG as substrate in presence of 1 mM G-6-P by 14C-glucose incorporation assay relative to control; assay type: subcellular; settings: Lysate; outline: as §2
[14] = system: Saccharomyces cerevisiae; test: Inhibition of recombinant His-tagged yeast GYS2P expressed in Escherichia coli BL21(DE3) cells assessed as enzyme activity at 20 uM using UDPG as substrate in presence of G-6-P by 14C-glucose incorporation assay relative to control; set-up: scale not given: the % may be the effect or the level left
[15] = biological target: T1, Glycogen [starch] synthase, muscle (Homo sapiens); test: Inhibition of glycogen synthase in human HEK293 cell lysates overexpressing mouse PTG at 100 uM using 0.2 mM UDPG as substrate in presence of 1 mM G-6-P by 14C-glucose incorporation assay relative to control; assay type: subcellular; settings: Lysate; outline: as §2
[16] = biological target: T1, Glycogen [starch] synthase, muscle (Homo sapiens); test: Inhibition of C-terminal 6His-tagged wild type human GYS1 assessed as enzyme activity at 20 uM using UDPG as substrate in presence of 1 mM G-6-P by 14C-glucose incorporation assay relative to control; set-up: scale not given: the % may be the effect or the level left
[17] = species: Homo sapiens; test: Inhibition of C-terminal 6His-tagged human GYS1 delta634S8,11N mutant assessed as enzyme activity at 20 uM using UDPG as substrate in presence of 0.4 mM G-6-P by 14C-glucose incorporation assay relative to control; set-up: scale not given: the % may be the effect or the level left
[18] = Inhibition of recombinant yeast GYS2P Y513L mutant using UDPG as substrate in presence of 7.2 mM G-6-P by 14C-glucose incorporation assay; set-up: species or system Saccharomyces cerevisiae
Outline: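 Yeast Gsy2p Y513L mutant, purified like the wild type. Assayed by 14C-glucose incorporation into glycogen with UDPG under saturating 7.2 mM G6P. IC50 curves used triplicate measurements, with three experiments performed.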

[19] = biological target: T2, Glycogen [starch] synthase, muscle; test: Competitive inhibition of C-terminal 6His-tagged human GYS1 using UDPG as substrate in presence of G-6-P by 14C-glucose incorporation based Michaelis-Menton plot analysis
Outline: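 Radiolabel transfer from UDP-[14C]glucose into glycogen. Inhibitor and UDPG concentrations were covaried. Data were fitted to competitive, non-competitive and uncompetitive models, and the model was chosen by goodness of fit and residuals. Controls contained 2% (v/v) DMSO. Values are mean ± SEM of three independent experiments, each in duplicate.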

pIC50 [10]	inhibition [13]	inhibition [15]	Activity [16]	Activity [17]	SMILES	Activity [14]	further results
3.06					COc1cc(-c2c(-c3ccccc3)ncn2CCC2CCCN2C)ccc1O (racemic)		Activity [1]: 77.1%; pIC50 [2]: 3.58; pKi [3]: 3.54; inhibition [4]: > 20%; pKi [5]: 3.43; inhibition [6]: inactive; pIC50 [7]: 3.55; pIC50 [8]: 3.79; Activity [9]: 46.5%; Activity [11]: 36.5%; inhibition [12]: inactive
4.70	> 30%	> 30%	47.5%	11.8%	Oc1ccc(-c2n[nH]c(C(F)(F)F)c2-c2ccc(Cl)cc2)c(O)c1O	51.5%	
4.85	> 30%	> 30%	47.8%	11.7%	Oc1ccc(-c2n[nH]c(C(F)(F)F)c2-c2ccc(F)cc2)c(O)c1O	45.7%	
5.18	> 30%	> 30%	1.43%	10.5%	O=[N+]([O-])c1ccc(-c2c(-c3ccc(O)c(O)c3O)n[nH]c2C(F)(F)F)cc1	18.8%	
					O=c1ccn([C@@H]2O[C@H](COP(=O)(O)OP(=O)(O)O)[C@@H](O)[C@H]2O)c(=O)[nH]1 [URIDINE_DIPHOSPHATE]		pKi [5]: 3.46
5.56	100%	100%	-0.26%	-1.01%	Oc1ccc(-c2c(-c3ccc(O)c(O)c3O)n[nH]c2C(F)(F)F)cc1	0.97%	pIC50 [2]: 5.10; pIC50 [18]: 4.47; pKi [19]: 5.88
3.42					O=C(O)CCc1ccc(-c2ccccc2)n1-c1ccc(O)cc1		Activity [1]: 58.9%; inhibition [6]: inactive; Activity [9]: 40.1%; Activity [11]: 40.1%; inhibition [12]: inactive
